# Data as given in the RNAGym collection of RNA variant scans (doi:10.1038/s41586-018-0170-7).
# B1: tRNA (parent)
# chain: GUUCCGUUGGCGUAAUGGUAACGCGUCUCCCUCCUAAGGAGAAGACUGCGGGUUCGAGUCCCGUACGGAACG
# Variants of: B1
# Assay: yeast fitness, log relative to wild type (ln ratio); higher = fitter; tRNA-Arg(CCU), competitive growth, 37 C, 1 M NaCl
# Method in brief: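 Fitness is the natural log of a genotype's generation count divided by that of the wild type. A combinatorial library of tRNA-Arg(CCU) variants sat on a HIS3 centromeric plasmid in BY4742 lacking the chromosomal gene, from two independent transformations. Pools grew 4 generations in SC-HIS at 30 °C, then ~6.5 generations (~26.5 h) in SC-HIS 1M NaCl at 37 °C, with three outputs per input. Generations came from OD-scaled log2 output/input frequency, inverse-variance weighted across replicates, with variants counted by 125 bp paired-end Illumina sequencing.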
row,Variant,yeast fitness (ln)
1,GCUCCGUUGGCGUAAUGGUAACGCGUUUCCCUCCUAAGGAGAAGACUGCGGGUUCGAGUCCCGUAUGGAUCG [U2C C27U C66U A70U],-0.113
2,GCUCCGUUGGCGUAAUGGUAACGCGUUUCCCUCCUAAGGAGAAGACUGCGGGUUCGAGUCCCGUAUGGAGCG [U2C C27U C66U A70G],-0.0659
3,GCUCCGUUGGCGUAAUGGUAACGCGUUUCCCUCCUAAGGAGAAGACUGCGGGUUCGAGUCCCGUAUGGAGUG [U2C C27U C66U A70G C71U],-0.172
4,GCUCCGUUGGCGUAAUGGUAACGCGUCUCCCUCCUAAGGAGAAGAUUGCGGGUUCGAGUCCCGUAAGGAACG [U2C C46U C66A],-0.0347
5,GCUCCGUUGGCGUAAUGGUAACGCGUCUCCCUCCUAAGGAGAAGAUUGCGGGUUCGAGUCCCGUAUGGAACG [U2C C46U C66U],-0.171
6,GCUCCGUUGGCGUAAUGGUAACGCGUCUCCCUCCUAAGGAGAAGAUUGCGGGUUCGAGUCCCGUAUGGAGUG [U2C C46U C66U A70G C71U],-0.00524
7,GCUCCGUUGGCGUAAUGGUAACGCGUCUCCCUCCUAAGGAGAAGAUUGCGGGUUCGAGUCCCGUACGGAGUG [U2C C46U A70G C71U],-0.00238
8,GCUCCGUUGGCGUAAUGGUAACGCGUUUCCCUCCUAAGGAGAAGACUGCGGGUUCGAGUCCCGUAUGGGAUG [U2C C27U C66U A69G C71U],-0.303
9,GCUCCGUUGGCGUAAUGGUAACGCGUUUCCCUCCUAAGGAGAAGACUGCGGGUUCGAGUCCCGUAAGGGUCG [U2C C27U C66A A69G A70U],-0.119
10,GCUCCGUUGGCGUAAUGGUAACGCGUCUCCCUCCUAAGGAGAAGAUUGCGGGUUCGAGUCCCGUAUGGGAUG [U2C C46U C66U A69G C71U],-0.145
11,GCUCCGUUGGCGUAAUGGUAACGCGUUUCCCUCCUAAGGAGAAGAUUGCGGGUUCGAGUCCCGUAUGGAAUG [U2C C27U C46U C66U C71U],-0.132
12,GCUCCGUUGGCGUAAUGGUAACGCGUCUCCCUCCUAAGGAGAAGACUGCGGGUUCGAGUCCCGUAAGGAUUG [U2C C66A A70U C71U],-0.0799
13,GCUCCGUUGGCGUAAUGGUAACGCGUUUCCCUCCUAAGGAGAAGACUGCGGGUUCGAGUCCCGUAAGGGGUG [U2C C27U C66A A69G A70G C71U],-0.142
14,GCUCCGUUGGCGUAAUGGUAACGCGUUUCCCUCCUAAGGAGAAGACUGCGGGUUCGAGUCCCGUAUGGGGUG [U2C C27U C66U A69G A70G C71U],-0.529
15,GCUCCGUUGGCGUAAUGGUAACGCGUCUCCCUCCUAAGGAGAAGACUGCGGGUUCGAGUCCCGUAUGGGUUG [U2C C66U A69G A70U C71U],-0.404
16,GCUCCGUUGGCGUAAUGGUAACGCGUCUCCCUCCUAAGGAGAAGACUGCGGGUUCGAGUCCCGUAAGGAACG [U2C C66A],0.0749
17,GCUCCGUUGGCGUAAUGGUAACGCGUCUCCCUCCUAAGGAGAAGACUGCGGGUUCGAGUCCCGUAUGGAACG [U2C C66U],-0.207
18,GCUCCGUUGGCGUAAUGGUAACGCGUUUCCCUCCUAAGGAGAAGACUGCGGGUUCGAGUCCCGUAUGGAAUG [U2C C27U C66U C71U],-0.177
19,GCUCCGUUGGCGUAAUGGUAACGCGUUUCCCUCCUAAGGAGAAGACUGCGGGUUCGAGUCCCGUAAGGAUCG [U2C C27U C66A A70U],-0.0861

row,Variant,yeast fitness (ln)
1,GCUCCGUUGGCGUAAUGGUAACGCGUUUCCCUCCUAAGGAGAAGACUGCGGGUUCGAGUCCCGUAAGGAGCG [U2C C27U C66A A70G],-0.105
2,GCUCCGUUGGCGUAAUGGUAACGCGUUUCCCUCCUAAGGAGAAGACUGCGGGUUCGAGUCCCGUAUGGGGCG [U2C C27U C66U A69G A70G],-0.185
3,GCUCCGUUGGCGUAAUGGUAACGCGUUUCCCUCCUAAGGAGAAGACUGCGGGUUCGAGUCCCGUAUGGGUCG [U2C C27U C66U A69G A70U],-0.188
4,GCUCCGUUGGCGUAAUGGUAACGCGUCUCCCUCCUAAGGAGAAGAUUGCGGGUUCGAGUCCCGUAUGGGUUG [U2C C46U C66U A69G A70U C71U],-0.359
5,GCUCCGUUGGCGUAAUGGUAACGCGUUUCCCUCCUAAGGAGAAGACUGCGGGUUCGAGUCCCGUAAGGAAUG [U2C C27U C66A C71U],-0.146
6,GCUCCGUUGGCGUAAUGGUAACGCGUCUCCCUCCUAAGGAGAAGACUGCGGGUUCGAGUCCCGUAAGGGGUG [U2C C66A A69G A70G C71U],-0.105
7,GCUCCGUUGGCGUAAUGGUAACGCGUCUCCCUCCUAAGGAGAAGAUUGCGGGUUCGAGUCCCGUACGGGAUG [U2C C46U A69G C71U],-0.131
8,GCUCCGUUGGCGUAAUGGUAACGCGUCUCCCUCCUAAGGAGAAGAUUGCGGGUUCGAGUCCCGUAAGGGGCG [U2C C46U C66A A69G A70G],-0.0391
9,GCUCCGUUGGCGUAAUGGUAACGCGUCUCCCUCCUAAGGAGAAGAUUGCGGGUUCGAGUCCCGUAUGGAUUG [U2C C46U C66U A70U C71U],-0.155
10,GCUCCGUUGGCGUAAUGGUAACGCGUCUCCCUCCUAAGGAGAAGACUGCGGGUUCGAGUCCCGUAUGGGGCG [U2C C66U A69G A70G],-0.0264
11,GCUCCGUUGGCGUAAUGGUAACGCGUCUCCCUCCUAAGGAGAAGACUGCGGGUUCGAGUCCCGUAUGGGUCG [U2C C66U A69G A70U],-0.0622
12,GCUCCGUUGGCGUAAUGGUAACGCGUCUCCCUCCUAAGGAGAAGAUUGCGGGUUCGAGUCCCGUACGGGGUG [U2C C46U A69G A70G C71U],-0.0139
13,GCUCCGUUGGCGUAAUGGUAACGCGUCUCCCUCCUAAGGAGAAGACUGCGGGUUCGAGUCCCGUAAGGGUUG [U2C C66A A69G A70U C71U],-0.496
14,GCUCCGUUGGCGUAAUGGUAACGCGUCUCCCUCCUAAGGAGAAGAUUGCGGGUUCGAGUCCCGUAUGGGGUG [U2C C46U C66U A69G A70G C71U],-0.0462
15,GCUCCGUUGGCGUAAUGGUAACGCGUUUCCCUCCUAAGGAGAAGACUGCGGGUUCGAGUCCCGUAUGGAUUG [U2C C27U C66U A70U C71U],-0.324
16,GCUCCGUUGGCGUAAUGGUAACGCGUCUCCCUCCUAAGGAGAAGAUUGCGGGUUCGAGUCCCGUAAGGAAUG [U2C C46U C66A C71U],-0.0793
17,GCUCCGUUGGCGUAAUGGUAACGCGUCUCCCUCCUAAGGAGAAGAUUGCGGGUUCGAGUCCCGUAAGGGGUG [U2C C46U C66A A69G A70G C71U],-0.128
18,GCUCCGUUGGCGUAAUGGUAACGCGUCUCCCUCCUAAGGAGAAGAUUGCGGGUUCGAGUCCCGUAUGGAUCG [U2C C46U C66U A70U],-0.2
19,GCUCCGUUGGCGUAAUGGUAACGCGUCUCCCUCCUAAGGAGAAGAUUGCGGGUUCGAGUCCCGUAUGGAGCG [U2C C46U C66U A70G],0.0022
